High-throughput results as filed in PubChem.
Only a selection was taken, and hits are over-represented in it overall.
UPR XBP1 act – activators of adaptive arm of unfolded protein response (XBP1); CHO-XBP1 luciferase reporter, IRE1-XBP1 UPR activation, luminescence; percent of tunicamycin response, DMSO as zero; activation, % at 20 µM; 330,000 tested, 0.33% active;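 active = versus positive control, 20 µM dose yields 30% or more activation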;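 note: 100% = tunicamycin at 10 µg/mL and 0% = DMSO only wells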
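Assay system: IRE1-XBP1 luciferase reporter CHO line. Input: 1000 cells/well. Buffer or medium: F12 with 10% serum. Doses: 20 µM, 1% DMSO. Times: overnight seeding at 37 °C, 6 h compound treatment at 37 °C. Technique: Steady-Glo luciferase glow luminescence, 10 min after reagent addition.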
CHOP UPR activ – apoptotic UPR (CHOP) activation; CHO-CHOP luciferase reporter, luminescence; percent of tunicamycin response over DMSO baseline; activation, % at 10 µM; 330,000 tested, 0.34% active;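 active = at 10 µM dose, activation of 40% or more, normalized to positive control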;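 note: 100% = tunicamycin at 10 µg/mL and 0% = DMSO alone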
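Material: CHO-CHOP cells, stable luciferase reporter of PERK-eIF2a-CHOP signalling; quantity: 500 reporter cells seeded per well; buffer or medium: F12 medium containing 10% fetal bovine serum; compound: one dose, 10 µM in 0.5% DMSO; incubation: 6 h compound treatment, 37 °C; measured by: Steady-Glo luciferase luminescence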
Bfl-1 A1 inh – inhibitors of the anti-apoptotic protein A1, read as caspase activation; MEF A1-2A-BIM cells, Caspase-Glo 3/7 luminescence, 3 h; percent of clofoctol response, vehicle zero; caspase activation, % (concentration not given with the values); 330,000 tested, 0.066% active;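 active = over half of replicate activation scores above 10%, or exactly half above 10 with the replicate mean above 10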
CHOP inhibitor – CHOP inhibition in unfolded protein response; CHO-K1 CHOP-promoter luciferase, tunicamycin-induced, 15-18 h; inhibition, % at 10 µM; 220,000 tested, 3.8% active;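 active = compounds that reduced the stress-induced luciferase reporter signal by more than about 70% of percent inhibition, limit read from the data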;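 note: 0% = tunicamycin plus vehicle and 100% = wells without tunicamycin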
* hit, by the source's call; / = no result shown.

SMILES	UPR XBP1 act	CHOP UPR activ	Bfl-1 A1 inh	CHOP inhibitor
CCn1c(C2CC(=O)N(c3cc(C)cc(C)c3)C2)nc2ccccc21 (stereo not drawn)	-0.6	1.7	-0.2	74.8*
CCc1nnc(NC(=O)c2ccc(-c3ccc([N+](=O)[O-])cc3Cl)o2)s1	5.5	-0.2	-0.4	55.8
Cc1ccccc1OCC(O)CN(Cc1ccccc1O)C1CCCCC1 (stereo not drawn)	-3.8	0.7	-0.2	87.8*
CC(C)(C)NC(=O)C(c1cccs1)N(Cc1ccc(F)cc1)C(=O)c1csnn1 (stereo not drawn)	-1.9	-0.9	0.7	6.0
CCOC(=O)c1sc2nc(NC(=O)C3CC3)sc2c1C	3.4	5.6	-0.8	98.7*
COC(=O)Cn1c(=NC(=O)C2CC2)sc2c(C)cc(C)cc21	-0.9	-0.6	0.0	/
CCOC(=O)C(C(=O)OCC)c1cc(Br)c2noc3c2c1C(=O)c1ccccc1-3	-11.2	-6.7	10.5*	110.5*
CCOc1cc(/C=C2\CCC/C(=C\c3cc(Cl)c(O)c(OCC)c3)C2=O)cc(Cl)c1O	10.7	34.6	-0.8	92.8*
Cc1onc(-c2ccccc2)c1C(=O)NC(=S)NNC(=O)c1ccccc1O	0.3	0.3	-0.4	77.5*
Cn1cccc1C(=O)NC(=O)COC(=O)CC12CC3CC(CC(C3)C1)C2	-1.5	-3.0	-0.6	79.6*
COc1ccccc1CNS(=O)(=O)c1ccc(-n2cnnn2)c(C)c1	0.4	-1.5	0.1	/
Cc1cc(C(=O)COC(=O)c2ccccc2Br)c(C)n1CC1CCCO1 (stereo not drawn)	-6.5	-8.9	-7.5	76.8*
Cc1cccc(C=Nc2ccc3c4c(cccc24)CC3)c1O	1.8	3.4	-1.1	-6.3
O=C(COc1c(F)c(F)c(C(F)(F)F)c(F)c1F)Nc1ccc(N2CCOCC2)c(Cl)c1	-3.3	-2.9	1.7	84.9*
Cc1ccc(-c2csc3nc4cc(C(N)=O)ccc4c(=O)n23)cc1	3.0	1.8	-0.6	19.5
CCOc1ccccc1NC(=O)CCC(=O)Nc1ccccc1OCC	0.7	-2.4	1.2	15.8
Cc1ccc(-c2nc3ccccc3o2)cc1NC(=S)NC(=O)c1cccs1	5.2	2.0	0.4	81.6*
COCCn1c(C)cc(/C=C2/NC(=O)N(c3cccc(Cl)c3)C2=O)c1C	2.1	2.7	-1.2	70.8*
CN(C)c1ncc(S(=O)(=O)c2ccc(Cl)cc2)c(-c2ccccc2)n1	-0.7	0.1	0.3	21.2
O=C(NC1CCCCC1)C(c1ccccc1F)N(Cc1ccco1)C(=O)Cn1nnc2ccccc21 (stereo not drawn)	-3.6	0.4	0.0	28.5
CCc1ccc(O)c(N=Cc2cccc(C)c2O)c1	1.1	1.7	0.0	75.9*
O=C(CN1C(=O)S/C(=C\c2ccccc2)C1=O)NNC(=O)c1ccccc1O	-4.2	0.3	0.5	53.0
NS(=O)(=O)c1ccc(N/N=C/c2ccccc2C(=O)O)c([N+](=O)[O-])c1	0.6	-0.1	-0.4	0.1
Cc1cc2ncn(C(=O)c3c(-c4ccccc4Cl)noc3C)c2cc1C	-1.9	-1.3	-0.5	75.8*
COc1cc(C(=O)O/N=C2/C=C(C)C(=O)C=C2C)cc(OC)c1OC	-5.0	95.9*	0.0	-55.4
SMILES	UPR XBP1 act	CHOP UPR activ	Bfl-1 A1 inh	CHOP inhibitor
CC(=O)Nc1ccc(S(=O)(=O)NCc2cn3c(C)csc3n2)cc1	-2.1	-1.2	0.1	12.5
O=C(Cn1cnc2ccccc2c1=O)Nc1nnc(SCc2ccc(Cl)cc2)s1	0.0	0.0	2.9	85.9*
Cc1ccc(-c2cc(-c3ccccc3[N+](=O)[O-])[nH]n2)c(O)c1	4.6	3.5	0.0	94.2*
CCc1c(C)c(C#N)c2nc3ccccc3n2c1N(C)C	-1.0	-1.1	0.2	-4.0
CC(=O)c1c(C)nc(-c2ccccc2)n1O	-4.0	-1.1	0.1	3.7
CCOC(=O)/C(N=Nc1c(Br)cc(Br)cc1Br)=C(\C)O	-1.0	0.9	-0.9	84.7*
O=C(N/N=C/c1cc(Cl)cc(Cl)c1O)c1ccncc1	-0.4	-3.2	-0.8	75.5*
Cc1ccc(N(CC(O)CON=C2c3ccccc3-c3ccccc32)S(C)(=O)=O)cc1 (stereo not drawn)	-2.7	-0.8	-0.8	91.1*
COc1ccc(NC(=O)/C=N/O)cc1	-2.7	0.7	-1.1	0.0
O=C(Nc1ccc2c(c1)OCO2)Nc1ccc2c(c1)OCO2	4.0	5.1	-2.7	19.3
Cc1cc2c(cc1C)CSC(c1ccc(O)cc1)SC2	-1.2	-1.3	0.8	89.9*
Cc1ccc(-c2nc(S(=O)(=O)c3ccc(F)cc3)c(SCC(=O)NCC3CCCO3)o2)cc1 (stereo not drawn)	0.3	-0.5	-0.4	70.2*
Cc1ccc(CN2C(=O)CCC2C(=O)NCCCN2CCC(C)CC2)cc1 (stereo not drawn)	/	/	/	8.3
Cc1cc(Cl)ccc1OCc1nnc(-c2ccccc2C)o1	8.5	6.4	/	/
Cc1[nH]c2ccccc2c1N=Nc1ccc(F)cc1	5.2	3.6	0.3	90.0*
O=C(COc1ccccc1)NC(=S)Nc1ccc2c3c(cccc13)CC2	-1.9	2.1	1.1	5.2
O=S1(=O)N=C(Nc2ccc(N3CCOCC3)cc2)c2ccccc21	0.7	3.4	0.4	2.5
Cc1ccc(-n2nnc(-c3nccs3)n2)cc1	-7.1	-8.9	-10.0	77.5*
O=C(Nc1ccc(N2CCOCC2)c(S(=O)(=O)Nc2ccccc2Cl)c1)c1ccc(F)cc1	-1.9	0.1	1.1	/
CC(=O)OC(C(=O)N1CCOCC1)c1c(F)cccc1F (stereo not drawn)	0.7	-3.1	0.2	-2.4
O=C(Nc1ccc(Br)cc1)C1CCCN(S(=O)(=O)c2cccnc2)C1 (stereo not drawn)	-4.7	0.1	0.9	7.1
Cc1ccc(S(=O)(=O)N/N=C/c2cccc([N+](=O)[O-])c2)cc1	-1.9	-0.7	0.0	-1.4
Cc1ccc(-c2nc3ccccc3o2)cc1NC(=O)c1ccc2c(c1)OCO2	-1.3	3.0	-1.0	86.6*
Cc1ccc(NC(=O)C2SC(=Nc3ccccc3)C(C(=O)Nc3ccc(Cl)cc3)=C2N)cc1 (stereo not drawn)	/	/	/	28.1
Cc1cccc(-n2ncc3c(N4CCC5(CC4)OCCO5)ncnc32)c1	5.8	0.5	-2.3	-56.4
O=C(CSc1nc2ccc(Cl)cc2[nH]1)Nc1ccc2c(c1)CCC2	-2.1	1.9	0.7	71.1*
CC(C)(C)c1ccc(Cn2cnc(-c3ccc([N+](=O)[O-])cc3)c2)cc1	5.0	6.6	-0.4	69.5
COc1cccc(-c2ccc(C#N)c(OC(=O)c3ccc(Cl)cc3)n2)c1	-7.6	-0.7	-0.2	79.9*
O=C(Nc1nc(-c2ccccc2)cs1)NC1CCCCC1	3.1	4.5	-0.2	93.2*
O=[N+]([O-])c1ccccc1Nc1c2ccccc2nc2ccccc12	1.4	-0.9	-0.4	93.0*
